From ChEMBL document CHEMBL3853330, “Exploring the N-Terminal Region of C-X-C Motif Chemokine 12 (CXCL12): Identification of Plasma-Stable Cyclic Peptides As Novel, Potent C-X-C Chemokine Receptor Type 4 (CXCR4) Antagonists” (J Med Chem, 2016) come the findings set out here.

The source made the active and inactive calls. The rule behind the calls is not given here. Positions of bridges follow the written chain, without caps; N, C: chain ends. Residues, ends and D or L forms follow the SMILES beside them.

Data set [1] addresses T1, C-X-C chemokine receptor type 4 (Homo sapiens, UniProt P61073). Kind of data set: Inhibition of PE-conjugated-12G5 anti-CXCR4 antibody binding to CXCR4 in human CEM-CCRF cells preincubated for 30 mins followed by antibody addition by FACS Canto II cytofluorometric analysis. The data set is classed as cell-based. (In general: Flow cytometry measures light scatter and fluorescence of single cells or particles in a stream.)

Data set [2] addresses T1, C-X-C chemokine receptor type 4. The experiment in a line: Inhibition of CXCR4 in human serum starved CEM cells assessed as suppression of CXCL12-dependent ERK phosphorylation at 0.001 to 0.1 uM after 2 to 20 mins in presence of CXCL12 by H/E staining based microscopic analysis. It counts as cell-based. To be noted: CCRF-CEM, in the assay text read “immunoblotting” for “H/E staining based microscopic analysis”. Summed up: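 Serum-starved CEM cells were stimulated with CXCL12 (100 ng/mL) in the presence of peptide. Lysates were made in Hepes pH 7.5/Triton X-100 buffer with protease and phosphatase inhibitors and immunoblotted for p-ERK and ERK2. Induction is the ratio of p-ERK with CXCL12 to p-ERK under serum-free conditions.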
Background: In western blotting, separated proteins are transferred to a membrane and probed.

Data set [3] shares this target. Kind of data set: Antagonist activity at CXCR4 in human HT29 cells assessed as suppression of CXCL12 dependent cell migration at 0.0001 to 10 uM in presence of CXCL12 by H/E staining based microscopic analysis. To be noted: HT-29. Summed up: (§1)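 Transwell migration assay: inserts with 5 μm pores for CEM cells and 8 μm pores for HT29 cells, membranes precoated with human collagen type I/III and fibronectin (20 μg/mL each). 2 × 10^5 cells went in the upper chamber in medium with 1% BSA plus peptide, and 100 ng/mL CXCL12 in the lower chamber, for 18 h. Migrated cells were H&E-stained and counted in 10 fields. Migration index was taken against BSA-only medium.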

For data set [4] the target is unchanged. Kind of data set: Inhibition of CXCR4 in human CEM cells assessed as suppression of CXCL12-dependent cell migration after 18 hrs in presence of CXCL12 by H/E staining based microscopic analysis. The conditions noted are these: CCRF-CEM. The gist of the method:
as §1

The nature of data set [5]: Metabolic stability in human plasma after 180 mins by ESI-RP-HPLC analysis. The data set is classed as ADME, cell-free. To be noted: 3 h. Summed up:
(§2)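 Peptide (1 mg/mL in water) was mixed 1:1 with prewarmed (37 °C) human plasma diluted to 50% in water. Aliquots were taken at 0, 30, 60, 120 and 180 min and quenched with 1% TFA in acetonitrile. After centrifugation, supernatants were run on C18 HPLC-ESI-MS with a 10–90% ACN gradient (0.1% TFA) over 20 min. Relative levels came from A230 peak integration.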

Data set [6] concerns the target T1, C-X-C chemokine receptor type 4. The experiment in a line: Inhibition of GFP-tagged CXCR4 (unknown origin) internalization expressed in human HCT116 cells at 0.1 uM pre-incubated for 45 mins followed by CXCL12 addition measured after 45 mins by alpha-tubulin/alexa fluor594/DAPI staining based confocal microscopic analysis. It counts as cell-based. To be noted: HCT-116. The gist of the method: (§3)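 HCT116 cells were stably transfected with GFP-CXCR4, grown 1 day on coverslips in DMEM/10% FBS, then equilibrated in DMEM with 0.5% BSA. Cells got peptide (0.1 μM) for 45 min at 37 °C, then CXCL12 for 45 min at 37 °C. They were fixed in 4% formaldehyde, permeabilized with 0.1% Triton, and stained for α-tubulin (Alexa Fluor 594) and DAPI. Confocal microscopy assessed membrane fluorescence and intracellular vesicles.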

Data set [7] shares this target. The experiment in a line: Inhibition of 12G5 anti-CXCR4 antibody binding to CXCR4 in human HT29 cells preincubated for 30 mins followed by antibody addition by FACS Canto II cytofluorometric analysis. It counts as cell-based, HT-29.
Data set [8] has the same target. Kind of data set: Inhibition of GFP-tagged CXCR4 (unknown origin) internalization expressed in human HCT116 cells assessed as reduction in vesicle size at 0.1 uM pre-incubated for 45 mins followed by CXCL12 addition measured after 45 mins by alpha-tubulin/alexa fluor594/DAPI staining based confocal microscopic analysis. It counts as cell-based. To be noted: HCT-116. The gist of the method: as §3

The nature of data set [9]: Drug metabolism in human plasma after 30 mins by ESI-RP-HPLC analysis. The data set is classed as ADME, cell-free. The conditions noted are these: read-out: Drug metabolism.
Data set [10] in a line: Drug metabolism in human plasma assessed as cyclic pentapeptide cyclo[Cys-Arg-Phe-Phe-Cys] metabolite formation after 120 mins by ESI-RP-HPLC analysis. It counts as ADME, cell-free. To be noted: 2 h. The gist of the method:
as §2

Data set [11] is described as follows: Metabolic stability in human plasma assessed as compound degradation after 60 mins by ESI-RP-HPLC analysis. The data set is classed as ADME, cell-free. To be noted: read-out: Drug degradation. Summed up: as §2
Data set [12] is described as follows: Drug level in human plasma treated with (4R,7S,10S,13S,16R)-16-amino-7,10-dibenzyl-13-(3-guanidinopropyl)-6,9,12,15-tetraoxo-1,2-dithia-5,8,11,14-tetraazacycloheptadecane-4-carboxylic acid after 2 hrs by ESI-RP-HPLC analysis. The data set is classed as ADME. Summed up:
as §2

T1 sequence (P61073 whole entry): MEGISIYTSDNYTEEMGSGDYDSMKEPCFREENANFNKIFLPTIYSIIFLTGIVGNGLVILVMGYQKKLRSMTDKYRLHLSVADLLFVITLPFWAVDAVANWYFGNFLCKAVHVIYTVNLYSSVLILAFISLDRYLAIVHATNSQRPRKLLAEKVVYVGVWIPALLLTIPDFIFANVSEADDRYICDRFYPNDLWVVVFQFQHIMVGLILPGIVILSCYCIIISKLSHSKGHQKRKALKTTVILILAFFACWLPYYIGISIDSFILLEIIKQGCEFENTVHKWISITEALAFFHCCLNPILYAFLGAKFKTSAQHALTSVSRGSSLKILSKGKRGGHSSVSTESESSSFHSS

A word on the IC50: it is the point on the concentration scale where inhibition reaches its midpoint. Higher therefore signals a need for much substance. With `CC(=O)N[C@@H](CCCNC(=N)N)C(=O)N[C@@H](C)C(=O)N[C@H]1CSSC[C@@H](C(=O)O)NC(=O)[C@@H](Cc2ccccc2)NC(=O)[C@H](Cc2ccccc2)NC(=O)[C@H](CCCNC(=N)N)NC1=O`, the IC50 in data set [1] is greater than 10 µM.

Regarding `CC(=O)N[C@@H](CCCNC(=N)N)C(=O)N[C@@H](C)C(=O)N[C@@H]1CSSC[C@@H](C(=O)O)NC(=O)[C@H](Cc2ccccc2)NC(=O)[C@H](Cc2ccccc2)NC(=O)[C@H](CCCNC(=N)N)NC1=O`, the half-maximal inhibitory concentration (IC50) in [1] is 0.053 µM; in [7] it was 0.064 µM. The inhibition entry in [2], in data set [3], in data set [4], in data set [6] and in data set [8] was “Active” throughout. Also, the Stability result in data set [5] is on record as “Stable”.

Turning to `CC(=O)N[C@H](CCCNC(=N)N)C(=O)N[C@@H](C)C(=O)N[C@H]1CSSC[C@@H](C(=O)O)NC(=O)[C@H](Cc2ccccc2)NC(=O)[C@H](Cc2ccccc2)NC(=O)[C@H](CCCNC(=N)N)NC1=O`, in data set [1], the IC50 was greater than 10 µM.

In the case of `CC(=O)N[C@@H](CCCNC(=N)N)C(=O)N[C@@H](C)C(=O)N[C@H]1CSSC[C@@H](C(=O)O)NC(=O)[C@H](Cc2ccccc2)NC(=O)[C@H](Cc2ccccc2)NC(=O)[C@H](CCCNC(=N)N)NC1=O`, the 50% inhibitory concentration (IC50) in data set [1] amounted to 0.131 µM. In data set [5], the Stability result was “Stable”.

In the case of `CC(=O)N[C@@H](CCCNC(=N)N)C(=O)N[C@@H](C)C(=O)N[C@H]1CSSC[C@@H](C(=O)O)NC(=O)[C@H](Cc2ccccc2)NC(=O)[C@H](Cc2ccccc2)NC(=O)[C@@H](CCCNC(=N)N)NC1=O`, the concentration for half-maximal inhibition (IC50) in data set [1] is greater than 10 µM.

In turn, `CC(=O)N[C@@H](CCCNC(=N)N)C(=O)N[C@@H](C)C(=O)N[C@@H]1CSSC[C@@H](C(=O)O)NC(=O)[C@H](C)NC(=O)[C@H](Cc2ccccc2)NC(=O)[C@H](CCCNC(=N)N)NC1=O` had a concentration for half-maximal inhibition (IC50) in data set [1] greater than 10 µM.

For the compound `CC(=O)N[C@@H](CCCNC(=N)N)C(=O)N[C@@H](C)C(=O)N[C@@H]1CSSC[C@@H](C(=O)O)NC(=O)[C@H](Cc2ccccc2)NC(=O)[C@H](Cc2ccccc2)NC(=O)[C@H](C)NC1=O`, in data set [1], the IC50 was greater than 10 µM.

In data set [1], `C[C@H](NC(=O)[C@@H](N)CCCNC(=N)N)C(=O)N[C@H]1CSSC[C@@H](C(N)=O)NC(=O)[C@H](Cc2ccccc2)NC(=O)[C@H](Cc2ccccc2)NC(=O)[C@H](CCCNC(=N)N)NC1=O` (H-RACRFFC-NH2; disulfide 3-7) gave an IC50 of 5.9 µM.

With `C[C@H](NC(=O)[C@@H](N)CCCNC(=N)N)C(=O)N[C@H]1CSSC[C@@H](C(=O)O)NC(=O)[C@H](Cc2ccccc2)NC(=O)[C@H](Cc2ccccc2)NC(=O)[C@H](CCCNC(=N)N)NC1=O` (H-RACRFFC-OH; disulfide 3-7), the IC50 is 6.2 µM in [1] and 5.2 µM in data set [7]. Besides, the metabolised at 0.5 h in data set [9] came to 30%. The inhibition result in data set [2], in data set [3], in data set [4], in data set [6] and in data set [8] was “Active” in each case. For the same compound, in data set [10], the Drug metabolism entry is “Metabolite_Detected”. Moreover, in data set [11], the metabolised at 1 h was determined as 50%.

Consider `CC(=O)N[C@@H](CCCNC(=N)N)C(=O)N[C@@H](C)C(=O)N[C@H]1CSSC[C@H](C(=O)O)NC(=O)[C@H](Cc2ccccc2)NC(=O)[C@H](Cc2ccccc2)NC(=O)[C@H](CCCNC(=N)N)NC1=O`, for which the half-maximal inhibitory concentration (IC50) in [1] was 5.9 µM.

In data set [1], `CC(=O)N[C@@H](CCCNC(=N)N)C(=O)N[C@@H](C)C(=O)N[C@H]1CSSC[C@@H](C(N)=O)NC(=O)[C@H](Cc2ccccc2)NC(=O)[C@H](Cc2ccccc2)NC(=O)[C@H](CCCNC(=N)N)NC1=O` (Ac-RACRFFC-NH2; disulfide 3-7) had an IC50 of 1.23 µM. Compared with the last compound, the IC50 is about 4.8-fold lower.

Turning to `CC(=O)N[C@@H](CCCNC(=N)N)C(=O)N[C@H](C)C(=O)N[C@H]1CSSC[C@@H](C(=O)O)NC(=O)[C@H](Cc2ccccc2)NC(=O)[C@H](Cc2ccccc2)NC(=O)[C@H](CCCNC(=N)N)NC1=O`, the 50% inhibitory concentration (IC50) in [1] was greater than 10 µM.

Take `N=C(N)NCCC[C@@H]1NC(=O)[C@@H](N)CSSC[C@@H](C(=O)O)NC(=O)[C@H](Cc2ccccc2)NC(=O)[C@H](Cc2ccccc2)NC1=O` (H-CRFFC-OH; disulfide 1-5): in data set [12], the Drug uptake entry is given as “Active”.

In data set [1], `CC(=O)N[C@@H](C)C(=O)N[C@@H](C)C(=O)N[C@@H]1CSSC[C@@H](C(=O)O)NC(=O)[C@H](Cc2ccccc2)NC(=O)[C@H](Cc2ccccc2)NC(=O)[C@H](CCCNC(=N)N)NC1=O` yielded an IC50 greater than 10 µM.

In turn, `CC(=O)N[C@@H](CCCNC(=N)N)C(=O)N[C@@H](C)C(=O)N[C@@H]1CSSC[C@@H](C(=O)O)NC(=O)[C@H](Cc2ccccc2)NC(=O)[C@H](C)NC(=O)[C@H](CCCNC(=N)N)NC1=O` had an IC50 in [1] greater than 10 µM.

In data set [1], `CC(=O)N[C@@H](CCCNC(=N)N)C(=O)N[C@@H](C)C(=O)N[C@H]1CSSC[C@@H](C(=O)O)NC(=O)[C@H](Cc2ccccc2)NC(=O)[C@@H](Cc2ccccc2)NC(=O)[C@H](CCCNC(=N)N)NC1=O` yielded an IC50 greater than 10 µM.
